Laboratory results as given in article PMC10413833 (ACS Omega, 2023).
Converted amounts (≈) assume the structure as drawn.

How the values were obtained:
[1] = test system: MRSA4; assay: In vitro antibacterial activity; type: cell-based; settings: Staphylococcus aureus
[2] = test system: MRSA3; assay: In vitro antibacterial activity; type: cell-based; settings: Staphylococcus aureus
[3] = test system: MRSA1; assay: In vivo antibacterial activity, survival of MRSA1 infected mice; set-up: species or system BALB/c mice; settings: for survival (%): final survival rate after 7 days
How it was run: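 Female BALB/c mice (6–8 weeks, 18-22 g) were housed under SPF conditions. They were infected via the tail vein with 0.1 mL of a Columbia broth culture of clinical MRSA1 diluted to OD600 1.5. One hour later, test compound or vancomycin was given IV at 2.5, 10 or 40 mg/kg; an untreated model group was included. Deaths were recorded daily for 7 days to build survival curves. Tissues were examined by H&E histology.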

[4] = test system: MRSA2; assay: In vitro antibacterial activity; type: cell-based, Staphylococcus aureus
[5] = test system: MRSA5; assay: In vitro antibacterial activity; type: cell-based; settings: Staphylococcus aureus
[6] = test system: MRSA1; assay: In vitro antibacterial activity; type: cell-based; settings: Staphylococcus aureus
[7] = comparison value for vancomycin ref 18, 19; cited from earlier work

SMILES: CN[C@H](CC(C)C)C(=O)N[C@H]1C(=O)N[C@@H](CC(N)=O)C(=O)N[C@H]2C(=O)N[C@H]3C(=O)N[C@H](C(=O)N[C@H](C(=O)O)c4cc(O)cc(O)c4-c4cc3ccc4O)[C@H](O)c3ccc(c(Cl)c3)Oc3cc2cc(c3O[C@@H]2O[C@H](CO)[C@@H](O)[C@H](O)[C@H]2O[C@H]2C[C@](C)(N)[C@H](O)[C@H](C)O2)Oc2ccc(cc2Cl)[C@H]1O [vancomycin]
- MIC [1]: 256 µg/mL (≈ 177 µM)
- MIC [2]: 512 µg/mL (≈ 353 µM)
- survival (%) ([3]; 2.5 mg/kg (low-dose)): 0%
- number of mice surviving ([3]; 2.5 mg/kg via tail vein, day1, 6 mice): 3
- number of mice surviving ([3]; 2.5 mg/kg via tail vein, day2, 6 mice): 2
- number of mice surviving ([3]; 2.5 mg/kg via tail vein, day3, 6 mice): 2
- number of mice surviving ([3]; 2.5 mg/kg via tail vein, day4, 6 mice): 2
- number of mice surviving ([3]; 2.5 mg/kg via tail vein, day5, 6 mice): 1
- number of mice surviving ([3]; 2.5 mg/kg via tail vein, day6, 6 mice): 1
- number of mice surviving ([3]; 2.5 mg/kg via tail vein, day7, 6 mice): 0
- survival (%) ([3]; 10 mg/kg (medium-dose)): 16.7%
- number of mice surviving ([3]; 10 mg/kg via tail vein, day1, 6 mice): 6
- number of mice surviving ([3]; 10 mg/kg via tail vein, day2, 6 mice): 5
- number of mice surviving ([3]; 10 mg/kg via tail vein, day3, 6 mice): 2
- number of mice surviving ([3]; 10 mg/kg via tail vein, day4, 6 mice): 2
- number of mice surviving ([3]; 10 mg/kg via tail vein, day5, 6 mice): 2
- number of mice surviving ([3]; 10 mg/kg via tail vein, day6, 6 mice): 1
- number of mice surviving ([3]; 10 mg/kg via tail vein, day7, 6 mice): 1
- survival (%) ([3]; 40 mg/kg (high-dose)): 33.3%
- number of mice surviving ([3]; 40 mg/kg via tail vein, day1, 6 mice): 5
- number of mice surviving ([3]; 40 mg/kg via tail vein, day2, 6 mice): 5
- number of mice surviving ([3]; 40 mg/kg via tail vein, day3, 6 mice): 5
- number of mice surviving ([3]; 40 mg/kg via tail vein, day4, 6 mice): 4
- number of mice surviving ([3]; 40 mg/kg via tail vein, day5, 6 mice): 2
- number of mice surviving ([3]; 40 mg/kg via tail vein, day6, 6 mice): 2
- number of mice surviving ([3]; 40 mg/kg via tail vein, day7, 6 mice): 2
- ED50 ([3]; Mus musculus): 59.7 mg/kg
- kidney infection, H&E staining ([3]; high-dose (40 mg/kg)): severe kidney infection
- kidney infection, H&E staining ([3]; low-dose (2.5 mg/kg)): severe kidney infection
- kidney infection, H&E staining ([3]; medium-dose (10 mg/kg)): severe kidney infection
- MIC ([4]; Staphylococcus aureus): > 512 µg/mL
- MIC ([4]; clinical isolate MRSA2): >512 µg/mL
- MIC [5]: 256 µg/mL (≈ 177 µM)
- MIC [6]: 256 µg/mL (≈ 177 µM)
- half-life (T1/2) [7]: 4.3 ± 1.9 h
